Measured values: ChEMBL document CHEMBL3217651, “A furoxan-amodiaquine hybrid as a potential therapeutic for three parasitic diseases()” (Medchemcomm, 2012)
Active and inactive are the calls of the source. No cut-off for these calls is given here.

What was measured:
Plasmodium falciparum [1] = assay: Antimalarial activity against chloroquine-sensitive Plasmodium falciparum 3D7 infected in human erythrocytes after 72 hrs by SYBR Green I staining; conditions: 3D7, 72 h
Plasmodium falciparum [2] = assay: Antimalarial activity against chloroquine-sensitive Plasmodium falciparum 3D7 infected in human erythrocytes after 96 hrs by luciferase based delayed death assay; type: functional, organism-based; conditions: 3D7, 96 h
Method in brief: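 Delayed-death format of the 3D7 erythrocyte proliferation assay: parasites incubated 96 hours with compound so that activity against progeny is detected, with luciferase as the viability reporter; IC50 taken from this read-out.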

Schistosoma mansoni [3] = assay: Antischistosomiasis activity against Schistosoma mansoni assessed as worm mobility and survival at 50 uM after 24 hrs by stereomicroscopic analysis; type: functional, organism-based
Method in brief: (§1)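 Adult worms perfused with RPMI 1640 from female Swiss-Webster mice 7 weeks after cercarial infection. They were washed and held at 15–20 per well in cRPMI (25 mM HEPES, penicillin/streptomycin, 10% FBS) overnight at 37 °C, 5% CO2. Compound from 10 mM DMSO stock was tested at 50, 10, 5 and 1 μM against DMSO-only wells. Media plus compound were renewed every 48 h; motility and survival scored by stereomicroscope, 10 s per worm.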

Ancylostoma ceylanicum [4] = assay: Nematicidal activity against Ancylostoma ceylanicum assessed as live/dead worms at 100 uM up to 120 hrs by adult worm killing assay; type: functional, organism-based
Method in brief: (§2)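 Adult A. ceylanicum taken from small intestine of infected Syrian hamsters, cultured in RPMI 1640 with 50% FCS, penicillin/streptomycin, Fungizone. Ten worms per well, 2 wells per treatment, with 100 μM compound; DMSO and 100 μM albendazole controls. Wells scored by light microscopy every 24 h for percent live/dead, death meaning complete loss of motility, across 120 h.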

Schistosoma mansoni [5] = assay: Antischistosomiasis activity against Schistosoma mansoni assessed as worm mobility and survival at 10 uM by stereomicroscopic analysis; type: functional, organism-based
Method in brief: as §1

Ancylostoma ceylanicum [6] = assay: Nematicidal activity against Ancylostoma ceylanicum assessed as live/dead worms at 100 uM after 72 hrs by adult worm killing assay; type: functional, organism-based
Method in brief: as §2

Schistosoma mansoni [7] = assay: Antischistosomiasis activity against Schistosoma mansoni at 5 nM to 50 uM by thioredoxin glutathione reductase biochemical assay; type: functional
Method in brief: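 S. mansoni TGR (20 nM) preincubated 10 min at room temperature with 100 μM NADPH and compound (50 μM to 5 nM, eight levels) in 0.1 M potassium phosphate pH 7.4, 10 mM EDTA. Then 3 mM DTNB was added and A412 followed over the first 3 min. Residual activity was expressed relative to DMSO controls, in triplicate, and IC50 derived.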

Plasmodium falciparum [8] = assay: Ratio of IC50 for chloroquine-sensitive Plasmodium falciparum 3D7 by luciferase based delayed death assay to IC50 for chloroquine-sensitive Plasmodium falciparum 3D7 by SYBR Green I staining; type: functional
Method in brief: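 P. falciparum 3D7 in human erythrocytes (0.3% parasitemia, 2.5% hematocrit final), seven fivefold dilutions from 5.7 or 29 μM. Standard format: 72 h at 37 °C, 5% CO2, then saponin/Triton lysis with SYBR Green I overnight in the dark, fluorescence 485/535 nm. Delayed-death format: 96 h, luciferase viability read-out. The line is the ratio of the delayed-death IC50 to the SYBR IC50.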

| Activity (Schistosoma mansoni [7]) | SMILES | IC50 (Plasmodium falciparum [1]) | IC50 (Plasmodium falciparum [2]) | Activity (Schistosoma mansoni [3]) | Activity (Ancylostoma ceylanicum [4]) | Activity (Schistosoma mansoni [5]) | Activity (Ancylostoma ceylanicum [6]) | Ratio IC50 (Plasmodium falciparum [8]) |
| --- | --- | --- | --- | --- | --- | --- | --- | --- |
| – | CCN(CC)Cc1cc(Nc2ccnc3cc(Cl)ccc23)ccc1O | 15 nM | > 10000 nM | – | – | – | – | – |
| – | CC(C)(C)N(Cc1cc(Nc2ccnc3cc(Cl)ccc23)cc(-c2no[n+]([O-])c2C#N)c1)N=O | 113 nM | > 15000 nM | – | – | – | – | – |
| Active | CC(C)(C)NCc1cc(Nc2ccnc3cc(Cl)ccc23)cc(-c2no[n+]([O-])c2C#N)c1 | 40 nM | 630 nM | Active | Active | inactive | Active | – |
| – | C[C@@H]1CC[C@H]2[C@@H](C)C(=O)O[C@@H]3O[C@@]4(C)CC[C@@H]1[C@]32OO4 [ARTEMISININ] | 11 nM | 12 nM | – | – | – | – | – |
| – | CC(C)(C)N(Cc1cc(Nc2ccnc3cc(Cl)ccc23)cc(-c2no[n+]([O-])c2/C=N/O)c1)N=O | 24 nM | 1070 nM | – | – | – | – | 50 |
| – | CC(C)(C)NCc1cc(Br)cc(Nc2ccnc3cc(Cl)ccc23)c1 | 7 nM | 65 nM | – | – | – | – | – |
| Active | N#Cc1c(-c2ccccc2)no[n+]1[O-] [FUROXAN] | – | – | – | – | Active | – | – |
